The text below walks through data of ChEMBL document CHEMBL1122869, “Substituted benzamides with conformationally restricted side chains. 1. Quinolizidine derivatives as selective gastric prokinetic agents” (1985).

Experiment [1] deals with Rattus norvegicus. The experiment in a line: Tested for stimulation of intragastric pressure in rat on sc administration; range 1-50 mg/kg. Type of experiment: functional. The procedure, abridged:
(§1)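 Male Wistar rats (200-500 g) with chronic gastric fistula, fasted overnight and restrained in Bollman cages. Only animals with basal motility <4 mmHg mean amplitude were used. Pressure waves were recorded via the fistula through a transducer over four 10-min periods before and after sc dosing, and the mean motility index was derived from them. Usually four groups of 10 rats received graded doses or vehicle.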

Experiment [2] has as its system Rattus norvegicus. The experiment in a line: Tested for stimulation of intragastric pressure in ra0t on sc administration; range 1-50 mg/kg.
A further experiment has as its system Mus musculus. The experiment in a line: Tested for anti-apomorphine climbing activity in mouse on sc administration.
Experiment [3] has as its system Rattus norvegicus. The experiment in a line: Tested for stimulation of intragastric pressure in rat on sc administration. It counts as functional. The procedure, abridged:
as §1

Experiment [4] concerns Rattus norvegicus. The experiment in a line: Tested for stimulation of intragastric pressure in rat on sc administration; range 1-10 mg/kg. It counts as functional. The procedure, abridged:
as §1

The mark [5] stands for this setting: Rattus norvegicus, read-out: ED50.
The mark [6] stands for this setting: Mus musculus, sc, read-out: ED50.

Each structure is given as a SMILES string.

As a reminder, the ED50 is the dose that gives a 50% effect, or the effect in half of the subjects. `COc1cc(N)c(Cl)cc1C(=O)NC1CCC2CCCCN2C1` (configuration not stated) had an ED50 in the experiment with Rattus norvegicus [1] of 1 mg/kg.

`COc1cc(N)c(Cl)cc1C(=O)NC1CCCN2CCCCC12` (configuration not stated) yielded an ED50 with Rattus norvegicus [2] of 1 mg/kg.

Regarding `COc1cc(N)c(Cl)cc1C(=O)NC1CCCN2CCCCC12` (stereo in doubt; 2a), the ED50 in the experiment with Rattus norvegicus [1] was 1 mg/kg; with Mus musculus, more than 50 mg/kg.

In the case of `COc1cc(N)c(Cl)cc1C(=O)NC1CCCN2CCCCC12` (stereo in doubt; 2b), the ED50 in the experiment on Rattus norvegicus [1] (setting [5]) is more than 50 mg/kg; in the experiment on Mus musculus it was 0.4 mg/kg.

For `COc1cc(N)c(Cl)cc1C(=O)NC1CCC2CCCCN2C1` (stereo in doubt; 2c), the ED50 is 1 mg/kg in the experiment on Rattus norvegicus [1] (setting [5]) and 12 mg/kg in the experiment with Mus musculus.

Consider `COc1cc(N)c(Cl)cc1C(=O)NC1CCN2CCCCC2C1` (stereo in doubt; 2e), for which the median effective dose (ED50) in the experiment on Rattus norvegicus [3] was 4 mg/kg; with Mus musculus, 7 mg/kg.

In the case of `COc1cc(N)c(Cl)cc1C(=O)NC1CCN2C(C)CCCC2C1` (stereo in doubt; 2f) [BRL-20627], the ED50 with Rattus norvegicus [1] (setting [5]) was 1 mg/kg; in the experiment with Mus musculus it was more than 50 mg/kg.

Consider `COc1cc(N)c(Cl)cc1C(=O)NC1CCN2CCCCC2C1` (stereo in doubt; 2g), for which the results for the ED50 in the experiment on Rattus norvegicus [3] and in the experiment with Mus musculus were 0.8 mg/kg and 25 mg/kg, respectively.

For `COc1cc(N)c(Cl)cc1C(=O)NC1CCC2CCCCN2C1` (stereo in doubt; form 1), the ED50 in the experiment on Rattus norvegicus [4] is 1 mg/kg; in the experiment with Mus musculus, 10 mg/kg.

Consider `COc1cc(N)c(Cl)cc1C(=O)NC1CCN2C(C)CCCC2C1` (stereo in doubt; form 1) [BRL-20627], for which the ED50 in the experiment on Rattus norvegicus [3] (setting [5]) worked out at 0.8 mg/kg; with Mus musculus (setting [6]), 25 mg/kg.

Regarding `COc1cc(N)c(Cl)cc1C(=O)NC1CCC2CCCCN2C1` (stereo in doubt; form 2), the figures for the median effective dose (ED50) with Rattus norvegicus [4] (setting [5]) and with Mus musculus (setting [6]) were 1 mg/kg and 10 mg/kg, respectively.

`COc1cc(N)c(Cl)cc1C(=O)NC1CCN2C(C)CCCC2C1` (stereo in doubt; form 2) [BRL-20627]: the ED50 in the experiment with Rattus norvegicus [3] stood at 0.8 mg/kg; with Mus musculus, 25 mg/kg.

`COc1cc(N)c(Cl)cc1C(=O)NC1CCN2C(C)CCCC2C1` (configuration not stated) [BRL-20627] displayed a median effective dose (ED50) with Rattus norvegicus [1] of 1 mg/kg.

As to `CCN(CC)CCNC(=O)c1cc(Cl)c(N)cc1OC` [METOCLOPRAMIDE], the ED50 with Rattus norvegicus [3] amounted to 1 mg/kg; in the experiment with Rattus norvegicus [3] (setting [5]), 1 mg/kg; with Mus musculus it was 0.75 mg/kg; with Mus musculus (setting [6]), 0.75 mg/kg.
